In one test the test system is K562. Kind of test: Antiproliferative activity against human K562 cells after 48 hrs by MTT assay. Format: functional. The conditions noted are these: K562, 48 h. An outline of the steps: (§1)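 MTT read-out after 48 h incubation. GI50 taken as the concentration giving 50% growth inhibition relative to untreated controls. Fluorouracil served as positive control.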
The subject of test [1] is SH-SY5Y. The test is described as follows: Antiproliferative activity against human SH-SY5Y cells after 48 hrs by MTT assay. Type of test: functional. The procedure, abridged: as §1
In another test the test system is AGS. Kind of test: Antiproliferative activity against human AGS cells after 48 hrs by MTT assay. Format: functional. The procedure, abridged: as §1
Test [2] in a line: Inhibition of PDE4 (unknown origin) using FAM-Cyclic-3',5'-AMP as substrate after 1 hr by fluorescence polarization assay. The arrangement: species or system Homo sapiens. The procedure, abridged: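 Each compound was tested at nine concentrations spanning 10^-8 to 10^-4 M, with rolipram as positive control. IC50 was obtained by nonlinear regression of the inhibition curves.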

Test [3] deals with SH-SY5Y. Kind of test: Cell cycle arrest in human SH-SY5Y cells assessed as accumulation at G0/G1 phase at 5 uM after 48 hrs by propidium iodide staining based flow cytometry (reference value: 47.67 +/- 1.1%). Format: functional.
In test [4] the test system is SH-SY5Y. Kind of test: Cell cycle arrest in human SH-SY5Y cells assessed as accumulation at S-phase at 5 uM after 48 hrs by propidium iodide staining based flow cytometry (reference value: 40.2 +/- 1.8%). Type of test: functional.
Test [5] concerns SH-SY5Y. The test is described as follows: Cell cycle arrest in human SH-SY5Y cells assessed as accumulation at G2/M-phase at 5 uM after 48 hrs by propidium iodide staining based flow cytometry (reference value: 12.13 +/- 0.7%). Format: functional.
In test [6] the test system is SH-SY5Y. The test is described as follows: Cell cycle arrest in human SH-SY5Y cells assessed as accumulation at G0/G1 phase at 10 uM after 48 hrs by propidium iodide staining based flow cytometry (reference value: 47.67 +/- 1.1%). Format: functional.
Test [7] relates to SH-SY5Y. Kind of test: Cell cycle arrest in human SH-SY5Y cells assessed as accumulation at S-phase at 10 uM after 48 hrs by propidium iodide staining based flow cytometry (reference value: 40.2 +/- 1.8%). Format: functional.
Test [8] deals with SH-SY5Y. Kind of test: Cell cycle arrest in human SH-SY5Y cells assessed as accumulation at G2/M-phase at 10 uM after 48 hrs by propidium iodide staining based flow cytometry (reference value: 12.13 +/- 0.7%). Type of test: functional.
Test [9] has as its system SH-SY5Y. The test is described as follows: Cell cycle arrest in human SH-SY5Y cells assessed as accumulation at G0/G1 phase at 20 uM after 48 hrs by propidium iodide staining based flow cytometry (reference value: 47.67 +/- 1.1%). Format: functional.
The test system of test [10] is SH-SY5Y. Kind of test: Cell cycle arrest in human SH-SY5Y cells assessed as accumulation at S-phase at 20 uM after 48 hrs by propidium iodide staining based flow cytometry (reference value: 40.2 +/- 1.8%). Format: functional.
Test [11] concerns SH-SY5Y. Kind of test: Cell cycle arrest in human SH-SY5Y cells assessed as accumulation at G2/M-phase at 20 uM after 48 hrs by propidium iodide staining based flow cytometry (reference value: 12.13 +/- 0.7%). Type of test: functional.
The subject of test [12] is SH-SY5Y. Kind of test: Cell cycle arrest in human SH-SY5Y cells assessed as accumulation at G0/G1-phase after 48 hrs by propidium iodide staining based flow cytometry. Type of test: functional.
The test system of test [13] is SH-SY5Y. The test is described as follows: Induction of apoptosis in human SH-SY5Y cells assessed as live cells at 10 uM after 48 hrs by Annexin V-FITC/propidium iodide staining based flow cytometry (reference value: 89.95%). Format: functional. An outline of the steps: (§2)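 SH-SY5Y cells treated 48 h at 10 or 20 µM, then stained with Annexin V-FITC and propidium iodide and analysed by flow cytometry. Quadrants were scored as live, early apoptotic, late apoptotic and necrotic. DMSO served as control. Values are means of three independent experiments. Significance was tested versus control.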

For test [14], the system named is SH-SY5Y. The test is described as follows: Induction of apoptosis in human SH-SY5Y cells assessed as early apoptotic cells at 10 uM after 48 hrs by Annexin V-FITC/propidium iodide staining based flow cytometry (reference value: 1.3%). Type of test: functional. The procedure, abridged: as §2
Test [15] concerns SH-SY5Y. Kind of test: Induction of apoptosis in human SH-SY5Y cells assessed as late apoptotic cells at 10 uM after 48 hrs by Annexin V-FITC/propidium iodide staining based flow cytometry (reference value: 3.68%). Type of test: functional. An outline of the steps:
as §2

Test [16] has as its system SH-SY5Y. The test is described as follows: Induction of apoptosis in human SH-SY5Y cells assessed as necrotic cells at 10 uM after 48 hrs by Annexin V-FITC/propidium iodide staining based flow cytometry (reference value: 5.06%). Format: functional. An outline of the steps:
as §2

Test [17] relates to SH-SY5Y. The test is described as follows: Induction of apoptosis in human SH-SY5Y cells assessed as live cells at 20 uM after 48 hrs by Annexin V-FITC/propidium iodide staining based flow cytometry (reference value: 89.95%). Type of test: functional. An outline of the steps: as §2
Test [18] deals with SH-SY5Y. Kind of test: Induction of apoptosis in human SH-SY5Y cells assessed as early apoptotic cells at 20 uM after 48 hrs by Annexin V-FITC/propidium iodide staining based flow cytometry (reference value: 1.3%). Type of test: functional. An outline of the steps:
as §2

The subject of test [19] is SH-SY5Y. The test is described as follows: Induction of apoptosis in human SH-SY5Y cells assessed as late apoptotic cells at 20 uM after 48 hrs by Annexin V-FITC/propidium iodide staining based flow cytometry (reference value: 3.68%). Format: functional. An outline of the steps: as §2
In test [20] the test system is SH-SY5Y. The test is described as follows: Induction of apoptosis in human SH-SY5Y cells assessed as necrotic cells at 20 uM after 48 hrs by Annexin V-FITC/propidium iodide staining based flow cytometry (reference value: 5.06%). Type of test: functional. The procedure, abridged:
as §2

The test system of test [21] is SH-SY5Y. Kind of test: Induction of apoptosis in human SH-SY5Y cells assessed as increase in late apoptotic cells after 48 hrs by Annexin V-FITC/propidium iodide staining based flow cytometry. Format: functional, cell-based. An outline of the steps:
as §2

`COc1ccc(Cn2nc(NCCOc3ccccc3OC)ccc2=O)cc1OC`: the GI50 in the test with K562, in the test with SH-SY5Y [1] and in the test on AGS was more than 100 µM in each case. Half-maximal inhibition in test [2] (IC50) was put at 66.9 µM.
As to `COc1ccccc1OCCNc1ccc(=O)n(Cc2ccc(OC(F)F)c(OC3CCCC3)c2)n1`, the GI50 in the test on K562 is 9.1 µM; in the test on SH-SY5Y [1], 9.3 µM; with AGS, 23.6 µM. This compound also had an IC50 in test [2] of 12.2 µM. The Activity was determined as 53.22% with SH-SY5Y [3]; 36.44% with SH-SY5Y [4]; 10.34% with SH-SY5Y [5]; 62.1% with SH-SY5Y [6]; 30.16% with SH-SY5Y [7]; 7.74% in the test with SH-SY5Y [8]. In addition, the Activity is 63.55% in the test on SH-SY5Y [9]; 29.58% in the test on SH-SY5Y [10]; 6.87% with SH-SY5Y [11]; “Dose-dependent effect” with SH-SY5Y [12]; 84.34% in the test with SH-SY5Y [13]; 3.12% with SH-SY5Y [14]. Moreover, the Activity in the test on SH-SY5Y [15] worked out at 8.05%; with SH-SY5Y [16], 4.48%; in the test with SH-SY5Y [17], 64.46%; in the test with SH-SY5Y [18] it was 8.82%; in the test on SH-SY5Y [19] it was 18.54%; in the test on SH-SY5Y [20], 8.18%. In addition, the Activity entry in the test with SH-SY5Y [21] is “Dose-dependent effect”.
As for `COc1ccccc1OCCNc1cnn(Cc2ccc(OC(F)F)c(OCC3CC3)c2)c(=O)c1Cl`, the GI50 in the test on K562 was 67.6 µM; in the test on SH-SY5Y [1], more than 100 µM; with AGS it was more than 100 µM. The IC50 in test [2] is more than 100 µM.
As for `COc1ccc(Cn2ncc(NCCOc3ccccc3OC)c(Cl)c2=O)cc1OC`, the GI50 with K562 is more than 100 µM; in the test with SH-SY5Y [1], 33.1 µM; in the test on AGS it was more than 100 µM. Moreover, in test [2], the IC50 was 73 µM.
In [2], `COc1ccc(C2CNC(=O)C2)cc1OC1CCCC1` (stereo not given) [ROLIPRAM] gave an IC50 of 0.5 µM.
Regarding `COc1ccccc1OCCNc1ccc(=O)n(Cc2ccc(OC)c(OCC3CC3)c2)n1`, the GI50 was found to be 16.6 µM in the test with K562, 10.5 µM with SH-SY5Y [1] and 45.8 µM in the test on AGS. Besides, in test [2], the IC50 was more than 100 µM.
Take `COc1ccccc1OCCNc1ccc(=O)n(Cc2ccc(OC(F)F)c(OCC3CC3)c2)n1`: the figures for the GI50 in the test on K562, with SH-SY5Y [1] and in the test with AGS were 60.9 µM, 6.3 µM and 24.4 µM, respectively. In addition, the IC50 in [2] is 15.3 µM. Also, the Activity is listed as 52.15% in the test on SH-SY5Y [3]; 34.87% with SH-SY5Y [4]; 12.98% in the test on SH-SY5Y [5]; 55.6% in the test on SH-SY5Y [6]; 33.81% with SH-SY5Y [7]; 10.59% in the test with SH-SY5Y [8]. The Activity with SH-SY5Y [9] is 62.61%; in the test with SH-SY5Y [10] it was 22.75%; in the test with SH-SY5Y [11], 14.64%; in the test with SH-SY5Y [12], “Dose-dependent effect”; with SH-SY5Y [13], 85.22%; in the test on SH-SY5Y [14], 2.74%. The Activity was 7.43% in the test with SH-SY5Y [15]; 4.6% in the test with SH-SY5Y [16]; 78.53% in the test with SH-SY5Y [17]; 4.16% with SH-SY5Y [18]; 10.62% in the test on SH-SY5Y [19]; 6.69% in the test on SH-SY5Y [20]. For the same compound, in the test on SH-SY5Y [21], the Activity entry is “Dose-dependent effect”.
For `COc1ccccc1OCCNc1cnn(Cc2ccc(OC)c(OC3CCCC3)c2)c(=O)c1Cl`, the GI50 in the test with K562 is more than 100 µM; in the test on SH-SY5Y [1], 23.3 µM; in the test on AGS, more than 100 µM. This compound yielded an IC50 in test [2] of 21.5 µM.
`COc1ccccc1OCCNc1cnn(Cc2ccc(OC(F)F)c(OC3CCCC3)c2)c(=O)c1Cl`: the GI50 in the test on K562, in the test on SH-SY5Y [1] and with AGS was more than 100 µM each time. The compound further returned an IC50 in test [2] of 39.1 µM.
In the case of `O=c1[nH]cc(F)c(=O)[nH]1` [FLUOROURACIL], the results for the concentration for 50% growth inhibition (GI50) in the test on K562, in the test on SH-SY5Y [1] and in the test on AGS were 18.5 µM, 11.9 µM and 24.6 µM, respectively.
Take `COc1ccccc1OCCNc1cnn(Cc2ccc(OC)c(OCC3CC3)c2)c(=O)c1Cl`: the GI50 was more than 100 µM with K562, 37.9 µM in the test on SH-SY5Y [1] and more than 100 µM with AGS. In [2], this compound registered an IC50 of 45.2 µM.
As to `COc1ccc(Cn2nc(NCCOc3ccccc3OC)ccc2=O)cc1Br`, the GI50 in the test on K562, in the test on SH-SY5Y [1] and in the test on AGS was more than 100 µM each time. In addition, 44 µM corresponded to half-maximal inhibition in [2] (IC50).
`COc1ccccc1OCCNc1ccc(=O)n(Cc2ccc(OC)c(OC3CCCC3)c2)n1`: the figures for the GI50 in the test on K562, in the test with SH-SY5Y [1] and in the test with AGS were 28 µM, more than 100 µM and more than 100 µM, respectively. This compound also had a 50% inhibitory concentration (IC50) in [2] of more than 100 µM.
Regarding `COc1ccccc1OCCNc1cnn(Cc2ccc(OC)c(-c3cccc(Cl)c3)c2)c(=O)c1Cl`, the GI50 in the test with K562, in the test on SH-SY5Y [1] and with AGS was more than 100 µM each time. This compound had an IC50 in test [2] of more than 100 µM.

Source of the values: ChEMBL document CHEMBL4138132, “Design, synthesis and biological evaluation of substituted aminopyridazin-3(2H)-ones as G0/G1-phase arresting agents with apoptosis-inducing activities” (Eur J Med Chem, 2017).
